PolyA inh – polyadenylation inhibitors in yeast reporter cells, primary screen, luminescence, S. cerevisiae; activity score, % at 12 µM; 0.02% of 300,000 active; AID 1875, 2009; S. cerevisiae SKY197-pL101 polyadenylation reporter, beta-gal luminescence; efflux-impaired pdr1/pdr3 knockout yeast; score 100 = 6 SD above DMSO;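 active = lowest replicate activity score at least 50, where 100 means six control SD above control mean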;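 also: yeast exposed to compound for 9 h at 30 °C; higher score means more reporter readthrough which indicates perturbed polyadenylation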
A3G deaminase – APOBEC3G DNA deaminase inhibitors, primary screen, biochemical, fluorescence, single-stranded DNA substrate, uHTS | DNA dC->dU-editing enzyme APOBEC-3G (Homo sapiens), Q9HC16 | recombinant A3G, ssDNA deamination FAM/TAMRA fluorescence | inhibition, % at 20 µM | 0.28% of 330,000 active;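 active = inhibition of at least 40% at 20 µM, with no more than 30% in the related APOBEC3A deaminase screen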
AHR activator – AHR activators, primary screen, cell-based, luminescence, luciferase reporter, human; AHR-responsive luciferase reporter cells; AID 2796, 2010; activation, % at 5 µM; Aryl hydrocarbon receptor (Homo sapiens), P35869; 2.5% of 320,000 active; in the data active = activation above about 47%
UCH37 inh – inhibitors of human UCH37 deubiquitinase, primary screen, biochemical, Ub-AMC cleavage, fluorescence; Ubiquitin carboxyl-terminal hydrolase isozyme L5 (Homo sapiens), Q9Y5K5; purified proteasome/UCH37; AID 588478, 2011; 0.33% of 330,000 active; inhibition, % (no concentration beside the values);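 active = mean inhibition over replicate wells above about 20%, limit read from the data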
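Reagent: Ub-AMC substrate; assay system: Proteasome-associated human UCH37 deubiquitinase; controls: no-proteasome and no-compound wells; read-out: % inhibition of Ub-AMC cleavage fluorescence; timing: 30 min preincubation with enzyme, 25 min cleavage at room temperature; signal: AMC fluorescence from Ub-AMC cleavage, excitation 355 nm, emission 460 nm; buffer or medium: Tris-HCl pH 7.4 plus ovalbumin, ATP-MgCl2, DTT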
Arrestin-AP2 inh – inhibitors of beta-arrestin/AP2 binding, primary screen, biochemical, GPCR trafficking, flow cytometry. beta-arrestin 1 C-terminal peptide binding to AP2 beta2-adaptin appendage (human). FITC-arrestin peptide / GST-AP2 beads; AP2 beta2 appendage carries R879A mutation. inhibition, % at 10 µM. 0.31% of 340,000 active;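 active = inhibition above a set limit, near 3 SD of compounds lacking own fluorescence, cut at about 54% in these data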
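System: GST-AP2 R879A glutathione beads. Medium: PBS with 0.05% Tween 20 and 0.1% BSA. Also added: FITC-arrestin peptide, 50 nM. Incubation: 12 min plus 1 h, RT. Measured by: high-throughput flow cytometry of beads, ex 488, em 535 nm. Evaluation: percent drop in bead-associated FITC signal.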
A3A deaminase – APOBEC3A ssDNA deaminase inhibitors, primary screen, selectivity assay for APOBEC3G inhibitor project, biochemical, FAM/TAMRA oligo cleavage fluorescence; DNA dC->dU-editing enzyme APOBEC-3A (Homo sapiens), P31941; recombinant A3A, FAM/TAMRA ssDNA deamination fluorescence; inhibition, % at 20 µM; 0.41% of 330,000 active; AID 493011, 2011;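 active = at least 40% inhibition at 20 µM here, with at most 30% in a related deaminase screen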
Target sequence (P31941 whole entry, looked up): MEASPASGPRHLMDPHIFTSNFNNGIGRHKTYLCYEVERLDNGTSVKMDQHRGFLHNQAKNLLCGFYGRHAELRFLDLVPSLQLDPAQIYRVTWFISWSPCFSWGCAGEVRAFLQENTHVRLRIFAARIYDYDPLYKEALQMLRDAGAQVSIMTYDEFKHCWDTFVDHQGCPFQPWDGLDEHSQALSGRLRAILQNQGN
Arr-AP2 CP1 – inhibitors of arrestin peptide binding to AP2, confirmation, biochemical, cherry pick 1, flow cytometry beads | shares compounds with Arrestin-AP2 inh | GST-AP2 beads, FITC arrestin peptide binding; GST-fused beta2-adaptin appendage, R879A mutant | inhibition, % at 10 µM | 2% of 1,300 active | AID 504908, 2011;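 active = inhibition above a set limit, roughly 3 SD of non-fluorescent compound noise, cut at about 38% in these data; inactive = inhibition at or below that limit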;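 also: loss of bead fluorescence from 50 nM FITC arrestin peptide bound to appendage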
GST-FITC bead – GST-fluorescein capture on glutathione beads, confirmation, artefact control for arrestin-AP2 inhibitor project, biochemical, cherry pick 1, flow cytometry | shares compounds with Arrestin-AP2 inh | GST-fluorescein binding to GSH beads, fluorescence, counter-screen | inhibition, % at 10 µM | 2% of 1,300 active | AID 588338, 2011;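 active = inhibition above 50%, about 3 SD of the inhibition seen with non-fluorescent compounds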;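 also: fluorescein maleimide labelled GST captured on 4 micron glutathione beads; higher means more loss of bead fluorescence from quenching or blocked binding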
Hits are given with their value; 0 = inactive; - = no result given. Hits are enriched below; roughly 3.4% of the tested compounds scored in any of these assays.

SMILES	PolyA inh	A3G deaminase	AHR activator	UCH37 inh	Arrestin-AP2 inh	A3A deaminase	Arr-AP2 CP1	GST-FITC bead
CCOC(=O)C1=C(COC(=O)Cc2ccccc2F)NC(=O)NC1C (stereo unspecified)	0	0	0	0	0	0	0	0
CC(=O)Nc1ccc(NC(=NS(=O)(=O)c2ccccc2)c2ccccc2)cc1	-	-	-	0	-	-	-	-
COc1cccc(C(=O)Nc2ccc(NC(=O)c3ccco3)c(Cl)c2)c1	0	0	0	0	55.7	0	0	0
CCC(NC(=O)CCc1ccccc1)c1ccccc1 (stereo unspecified)	0	0	0	0	61.5	0	0	0
CC(=NNc1ccc(Cl)c(C(=O)O)c1)c1ccc[nH]1	-	-	-	0	-	-	-	-
CC(=NN(C)C)C1=C(O)c2ccccc2C1=O	-	-	-	0	-	-	-	-
Nc1ncc(Br)cc1S(=O)(=O)Nc1ccccc1F	0	0	0	0	58	0	0	0
O=S(=O)(c1ccccc1)N1CCN(C(=S)Nc2ccc(Br)cc2)CC1	-	0	-	0	0	0	-	-
CCOC(=O)C1=C(COC(=O)CCOc2ccccc2)NC(=O)NC1C (stereo unspecified)	-	0	0	0	0	0	0	0
Cn1ccc(C(=O)OCC(=O)Nc2cccc3ccccc23)n1	0	0	0	0	59	0	0	0
CCCOc1ccc(-c2c(C(=O)NN=C(C)c3ccncc3)nnn2-c2nonc2N)cc1	-	-	-	0	-	-	-	-
COC(=O)C1=C(NC(=O)COc2ccc(Cl)cc2Cl)CCS1	0	0	0	0	67	0	0	0
Cc1nc2ccc(NC(=O)c3ccc4ccccc4n3)cc2s1	0	0	0	0	65	0	0	0
Cc1cc(=O)[nH]c(N=NC(=NNc2ccc(O)cc2)c2ccccc2)n1	-	-	-	0	-	-	-	-
C=CCn1c(C)nnc1SCC(=O)c1[nH]c(C)c(C(C)=O)c1C	0	0	0	0	0	0	-	-
Cc1sc2nc(Cc3ccccc3)[nH]c(=O)c2c1-c1ccccc1	0	0	0	0	0	0	-	-
Cn1cccc1C=NN1CCN(Cc2ccccc2Cl)CC1	-	-	-	0	-	-	-	-
CCOC(=O)c1ccccc1NC(=O)c1nc2nccc(C)n2n1	0	0	0	0	98	0	0	0
O=CN1CCN(C(C(=O)NC2CCCC2)c2cc3c(cc2[N+](=O)[O-])OCO3)CC1 (stereo unspecified)	0	0	0	0	60	0	0	0
Cc1ccc(C(=O)C=CNCc2ccccc2)cc1	-	-	-	0	-	-	-	-
C=CCNC(=O)c1ccccc1NS(=O)(=O)c1ccc(SC)cc1	0	0	0	0	0	0	-	-
CCOC(=O)c1c(C)[nH]c(C(=O)CN2C(=O)C(=O)N(CC(C)C)C2=O)c1C	0	0	0	0	55.6	0	0	0
